Measured values reported in ChEMBL document CHEMBL1157027, “The identification of 8,9-dimethoxy-5-(2-aminoalkoxy-pyridin-3-yl)-benzo[c][2,7]naphthyridin-4-ylamines as potent inhibitors of 3-phosphoinositide-dependent kinase-1 (PDK-1)” (Eur J Med Chem, 2010).

Key:
[1] = biological target: RAC-alpha serine/threonine-protein kinase (Homo sapiens, UniProt P31749); test: Inhibition of AKT
[2] = biological target: Ribosomal protein S6 kinase beta-1 (Homo sapiens, UniProt P23443); test: Inhibition of p70S6K
[3] = biological target: T1, 3-phosphoinositide-dependent protein kinase 1 (Homo sapiens, UniProt O15530); test: Inhibition of human GST-tagged-PDK1 expressed in HEK293 cells; type: cell-based
T1 sequence (O15530 whole entry): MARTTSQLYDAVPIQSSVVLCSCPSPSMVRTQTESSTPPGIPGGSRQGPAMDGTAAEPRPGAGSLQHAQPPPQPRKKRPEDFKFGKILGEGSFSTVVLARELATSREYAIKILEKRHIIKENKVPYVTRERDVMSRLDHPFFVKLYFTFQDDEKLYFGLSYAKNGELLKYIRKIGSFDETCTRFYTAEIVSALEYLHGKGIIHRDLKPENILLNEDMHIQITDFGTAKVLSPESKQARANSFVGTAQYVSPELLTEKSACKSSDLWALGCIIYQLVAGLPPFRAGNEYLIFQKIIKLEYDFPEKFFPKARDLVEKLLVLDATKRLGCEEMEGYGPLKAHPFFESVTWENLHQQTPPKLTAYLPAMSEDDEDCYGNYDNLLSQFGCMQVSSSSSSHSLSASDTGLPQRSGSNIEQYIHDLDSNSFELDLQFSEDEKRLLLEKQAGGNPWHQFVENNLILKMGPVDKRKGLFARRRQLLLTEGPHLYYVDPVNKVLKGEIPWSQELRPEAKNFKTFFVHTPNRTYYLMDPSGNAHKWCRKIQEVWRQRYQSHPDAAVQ

[4] = Inhibition of PKA
Summary of the method: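 PKA activity was measured with the Z'-LYTE kinase assay, run per the manufacturer's protocol at 100 uM ATP. IC50 values are given in nM.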

Ribosomal protein S6 kinase beta-1, sequence (P23443 whole entry): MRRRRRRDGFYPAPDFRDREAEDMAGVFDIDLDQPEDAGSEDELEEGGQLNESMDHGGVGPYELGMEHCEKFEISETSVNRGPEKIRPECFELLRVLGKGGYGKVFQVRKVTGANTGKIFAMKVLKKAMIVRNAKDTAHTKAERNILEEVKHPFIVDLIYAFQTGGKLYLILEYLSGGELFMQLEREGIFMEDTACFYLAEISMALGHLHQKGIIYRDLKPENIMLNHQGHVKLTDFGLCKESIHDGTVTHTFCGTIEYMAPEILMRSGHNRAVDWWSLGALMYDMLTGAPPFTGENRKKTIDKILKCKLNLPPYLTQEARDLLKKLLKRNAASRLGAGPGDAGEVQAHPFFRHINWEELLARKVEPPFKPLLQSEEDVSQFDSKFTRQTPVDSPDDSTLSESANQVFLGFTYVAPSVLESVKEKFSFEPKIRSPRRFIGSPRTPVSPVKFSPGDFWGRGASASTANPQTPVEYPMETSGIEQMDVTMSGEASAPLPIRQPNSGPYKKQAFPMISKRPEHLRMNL
RAC-alpha serine/threonine-protein kinase, sequence (P31749 whole entry): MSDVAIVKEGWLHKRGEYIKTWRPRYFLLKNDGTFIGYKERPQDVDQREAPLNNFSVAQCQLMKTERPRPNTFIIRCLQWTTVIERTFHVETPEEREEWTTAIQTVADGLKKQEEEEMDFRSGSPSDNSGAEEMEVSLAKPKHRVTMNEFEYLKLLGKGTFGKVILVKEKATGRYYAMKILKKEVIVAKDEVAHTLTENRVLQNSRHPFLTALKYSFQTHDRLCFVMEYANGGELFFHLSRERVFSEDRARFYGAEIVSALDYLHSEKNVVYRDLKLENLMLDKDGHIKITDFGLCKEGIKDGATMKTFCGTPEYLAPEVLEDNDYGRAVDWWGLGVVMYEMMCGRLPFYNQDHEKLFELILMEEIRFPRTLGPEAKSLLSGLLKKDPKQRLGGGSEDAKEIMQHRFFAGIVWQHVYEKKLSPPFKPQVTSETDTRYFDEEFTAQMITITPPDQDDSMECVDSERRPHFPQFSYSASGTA

Molecule `CC[C@@H](N)COc1cncc(-c2cc3c(cnc4cc(OC)c(OC)cc43)c(N)n2)c1` has an IC50 [1] of 318 nM, an IC50 [2] of 72 nM and an IC50 [3] of 3 nM. For the same molecule, the IC50 [4] was 45 nM.
Work on `COc1cc2ncc3c(N)nc(-c4cncc(OC[C@@H](N)CC(C)C)c4)cc3c2cc1OC` yielded an IC50 [1] of 905 nM, an IC50 [2] of 219 nM and an IC50 [3] of 14 nM. The IC50 [4] was 113 nM.
`COc1cc2ncc3c(N)nc(-c4cncc(OC[C@H](N)CC(C)C)c4)cc3c2cc1OC` showed an IC50 [1] of 1390 nM, an IC50 [2] of 443 nM and an IC50 [3] of 18 nM. For the same molecule, the IC50 [4] was 385 nM.
With `COc1cc2ncc3c(N)nc(-c4cncc(OCCN)c4)cc3c2cc1OC` the IC50 [1] was 402 nM, the IC50 [2] was 80 nM and the IC50 [4] was 66 nM.
`COc1cc2ncc3c(N)nc(-c4cncc(OC[C@H](C)N)c4)cc3c2cc1OC` showed an IC50 [4] of 123 nM.
In the case of `COc1cc2ncc3c(N)nc(-c4cncc(OC[C@H](N)Cc5cccc(C(F)(F)F)c5)c4)cc3c2cc1OC`, the IC50 [4] is reported as 142 nM.
With `COc1cc2ncc3c(N)nc(-c4cncc(OC[C@H](N)Cc5ccccc5)c4)cc3c2cc1OC` the IC50 [1] was 259 nM and the IC50 [4] was < 31 nM.
Work on `COc1cc2ncc3c(N)nc(-c4cncc(OC[C@@H](N)Cc5c[nH]c6ccccc56)c4)cc3c2cc1OC` yielded an IC50 [1] of 302 nM, an IC50 [2] of 77 nM and an IC50 [4] of 54 nM.
`COc1cc2ncc3c(N)nc(-c4cncc(OC[C@@H](N)Cc5ccc(F)cc5)c4)cc3c2cc1OC` gave an IC50 [1] of 183 nM, an IC50 [2] of 21 nM and an IC50 [4] of 32 nM.
With `COc1cc2ncc3c(N)nc(-c4cncc(OC[C@H](N)Cc5ccc(F)cc5)c4)cc3c2cc1OC` the IC50 [1] was 251 nM and the IC50 [4] was 36 nM.
For `COc1cc2ncc3c(N)nc(-c4cncc(OC[C@@H](N)Cc5ccccc5Cl)c4)cc3c2cc1OC`, the IC50 [1] was 793 nM and the IC50 [4] was 79 nM.
In the case of `COc1cc2ncc3c(N)nc(-c4cncc(OC[C@@H](N)Cc5cccc(Cl)c5)c4)cc3c2cc1OC`, the IC50 [1] is reported as 78 nM and the IC50 [4] is reported as 18 nM.
`COc1cc2ncc3c(N)nc(-c4cncc(OC[C@@H](N)Cc5ccccc5)c4)cc3c2cc1OC` showed an IC50 [1] of 261 nM, an IC50 [2] of 107 nM and an IC50 [4] of 77 nM.
With `COc1cc2ncc3c(N)nc(-c4cncc(OC[C@H](N)Cc5c[nH]c6ccccc56)c4)cc3c2cc1OC` the IC50 [1] was 1320 nM and the IC50 [4] was 120 nM.
In the case of `COc1cc2ncc3c(N)nc(-c4cncc(OC[C@@H](C)N)c4)cc3c2cc1OC`, the IC50 [3] is reported as 3 nM and the IC50 [4] is reported as 86 nM.
Work on `CC[C@H](N)COc1cncc(-c2cc3c(cnc4cc(OC)c(OC)cc43)c(N)n2)c1` yielded an IC50 [1] of 422 nM, an IC50 [2] of 216 nM and an IC50 [4] of 59 nM.
With `COc1cc2ncc3c(N)nc(-c4cncc(OC[C@@H](N)Cc5ccc(Cl)c(Cl)c5)c4)cc3c2cc1OC` the IC50 [4] was 41 nM.
Work on `COc1cc2ncc3c(N)nc(-c4cncc(OC[C@@H](N)Cc5ccncc5)c4)cc3c2cc1OC` yielded an IC50 [1] of 1750 nM, an IC50 [2] of 343 nM and an IC50 [3] of 9 nM. It also gave an IC50 [4] of 138 nM.
Molecule `COc1cc2ncc3c(N)nc(-c4cncc(OC[C@@H](N)Cc5cccc(C(F)(F)F)c5)c4)cc3c2cc1OC` has an IC50 [1] of 209 nM, an IC50 [2] of 182 nM and an IC50 [4] of 68 nM.
